PERK inh: human PERK inhibition, primary cell-based screen. Q9NZJ5. CHO PERK-DD fusion, SEAP luminescence translation reporter. inhibition, % at 5.6 µM. hit rate 0.17% among 220,000. AID 1416;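 active = inhibition above the mean inhibition of all tested compounds plus 3 SD, set separately per screening campaign, cut at about 2.9% in these data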;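 note: PERK kinase domain activated by AP20187 dimerizer at 100 nM; 0% = DMSO with dimerizer and 100% = rapamycin at 8.4 µM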
Thrombin inh: thrombin (human) inhibition; alpha-thrombin, Boc-VPR-AMC fluorogenic substrate cleavage; inhibition, % at 5 µM; hit rate 0.26% among 220,000;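 active = inhibition at or above 40%; inactive = inhibition below 40%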;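 note: 0% = enzyme with no compound and 100% = wells without enzyme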
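System – human alpha-thrombin · Medium – pH 7.5 Tris (50 mM) with NaCl 150 mM, Tween 20 0.05% · Compound – single-point dosing at 5 µM, 0.2% DMSO · Incubation – enzyme reaction carried out at room temperature · Technique – fluorescence of released AMC, ex 355 nm, em 460 nm · Read-out basis – % inhibition of thrombin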
FXIIa inh 1536: blocks human coagulation factor XIIa protease activity. P00748. purified FXIIa, Boc-QGR-AMC fluorogenic substrate, 2 h. inhibition, % at 5 µM. hit rate 0.3% among 220,000. AID 800; in the data active = inhibition above about 40%;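 note: 0% = enzyme with no compound and 100% = blank without enzyme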
hK5 inh: kallikrein 5 (human) inhibition; Q9Y337; recombinant hK5, fluorogenic AMC substrate cleavage; inhibition, % at 5 µM; hit rate 0.59% among 210,000; AID 873;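 active = inhibition of 40% or more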;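 note: 0% = enzyme controls without compound and 100% = no-enzyme blanks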
Furin inh: blocks human furin protease activity | P09958 | purified furin, fluorogenic substrate cleavage | inhibition, % at 20 µM or 30 µM | hit rate 0.061% among 220,000 | AID 463115; in the data active = inhibition above about 25%
FXIa inh: factor XIa (human) inhibition | purified FXIa, Boc-Glu-Ala-Arg-AMC fluorogenic substrate | inhibition, % at 5 µM | hit rate 0.14% among 220,000;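 active = inhibition of at least 40%; inactive = inhibition below 40%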;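 note: fluorescence of freed AMC excited at 355 nm; 0% = enzyme without compound and 100% = no enzyme blank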
* = called active by the depositor; nt = no result given. A selection: hits, their analogues and other compounds. The true share with any hit is near 1.2%.

SMILES	PERK inh	Thrombin inh	FXIIa inh 1536	hK5 inh	Furin inh	FXIa inh
NNC(=O)CN1C(=O)CN=C(c2ccccc2)c2cc(Br)ccc21	-2.0	33.4	44.4*	27.2	0.9	19.1
CN(C)C(Cc1ccccc1)C(=O)c1ccc(-c2ccccc2)cc1 (configuration not stated)	-1.0	16.9	13.3	97.7*	-5.5	10.6
CCOC(=O)C1(c2ccccc2)CCN(CC(=O)Nc2cccc3ccccc23)CC1	-1.0	2.4	11.0	-21.9	-18.9	21.1
Cc1cccc(-n2c(O)c(/C=C/C=Nc3ccccc3)c(=O)[nH]c2=O)c1	0.3	0.4	2.9	-15.7	31.2*	-1.8
CC(=O)N1CCN(c2ccc(N=Cc3c(O)n(-c4ccc(Cl)cc4)c(=O)[nH]c3=O)cc2)CC1	1.0	9.5	14.7	58.9*	-18.6	9.3
CN(C)C(=O)CSc1nnc([C@@H](N)Cc2ccccc2)o1	-0.2	61.4*	60.8*	23.4	-15.7	12.8
COc1ccc(OCC(=O)N2CCN(C/C=C/c3ccccc3)CC2)cc1	-0.4	82.5*	nt	25.9	-10.2	38.1
CCCC1C(C#N)=C(N)Oc2c1c(=O)oc1ccccc21 (configuration not stated)	1.2	0.3	19.1	-6.7	-9.3	12.4
CCNc1cc(N2CCNCC2)ccc1[N+](=O)[O-]	0.2	33.8	28.0	27.8	9.7	68.0*
COc1ccc(CNC(=O)C(NC(C)=O)C(C)C)cc1OC (configuration not stated)	0.1	-3.1	6.6	-0.6	-19.7	-1.7
COc1ccc(NC(=O)c2cc([N+](=O)[O-])ccc2N2CCNCC2)cc1	-0.1	5.1	29.4	51.1*	0.1	22.6
O=[N+]([O-])c1ccc(N2CCNCC2)cc1N1CCCCC1	-1.8	3.5	13.9	14.1	7.7	19.7
O=C1CC(c2ccccc2)CN1 (configuration not stated)	0.6	-11.4	6.3	-1.5	-17.7	-1.6
O=C(C1CCC(=O)N1C1CCCCC1)N1CCC2(CC1)OCCO2 (configuration not stated)	1.9	9.3	6.3	2.1	-31.4	-3.9
O=C1CN=C(c2ccccc2)c2cc(Br)ccc2N1Cc1cc(=O)n2ccccc2n1	-0.1	0.8	10.4	-19.6	-3.8	7.8
CCOc1ccc(-c2c(C)n(-c3ccc(OCC)cc3)c3[n+]2CCCCC3)cc1	-2.3	6.0	45.7*	36.0	0.0	50.9*
CC(=O)C1C2c3ccccc3O[C@@]1(C)N=c1s/c(=C/c3ccoc3)c(=O)n12 (some centres not stated)	-1.4	-5.2	2.3	-17.7	4.9	-6.1
CCN(CC)c1ccc(N=Cc2c(O)n(-c3ccc(Cl)cc3)c(=O)[nH]c2=O)cc1	0.7	-1.1	17.9	2.9	-6.2	6.2
C/C(=N\NC(N)=O)c1c(O)n(C)c(=O)n(C)c1=O	1.5	-1.2	6.9	2.9	-8.5	-2.3
CCOC(=O)C1(c2ccccc2)CCN(Cc2cccc(C(=O)O)c2)CC1	0.8	19.6	18.9	44.1*	-18.4	11.6
CCC(=NCC1CCCO1)c1c(O)n(-c2ccc(Cl)cc2)c(=O)[nH]c1=O (configuration not stated)	0.3	4.3	12.9	-21.3	-19.0	-0.8
O=c1cccc2n1CC1CC2CN(c2nc(N3CCCCC3)nc(N3CCCCC3)n2)C1 (configuration not stated)	0.6	1.5	-2.1	-5.0	-17.3	-2.4
CC1CCCC(C)N1/N=C/c1c[nH]c2ccc(Br)cc12 (configuration not stated)	-0.3	18.0	18.8	45.2*	-6.1	0.8
CN(CC1COc2ccccc2O1)c1nc(-c2cccnc2)nc2ccccc12 (configuration not stated)	-1.2	17.3	10.2	52.9*	-13.8	11.0
CCC(=NCC1CCCO1)c1c(O)n(-c2ccccc2)c(=O)[nH]c1=O (configuration not stated)	-0.8	14.6	17.9	60.8*	-2.9	18.0
CN1CCC(c2c[nH]c3ccccc23)C1 (configuration not stated)	0.3	-1.0	7.6	0.3	-9.1	-0.9
CCCC(C)C1C(C#N)=C(N)Oc2c1c(=O)oc1ccccc21 (configuration not stated)	-0.1	10.4	26.5	68.0*	-23.8	15.7
COc1ccc(-n2c(O)c(C=Nc3c(C)n(C)n(-c4ccccc4)c3=O)c(=O)[nH]c2=O)cc1	0.2	9.4	18.6	-2.9	-7.5	7.1

High-throughput results: PubChem, several laboratories
